How the values were obtained:
[1] = system: SK-N-BE(2c) human neuroblastoma cells; assay: Paired-label uptake by NET-expressing tumor cells; format: cell-based; conditions: SK-N-BE(2c) cells, 2 h, 37 °C, absence of inhibitor, paired-label [^18F]FPOIBG / [^125I]MIBG
Procedure, shortened: (§1)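 Cells were seeded at 5 × 10^5/well and held overnight at 37 °C, 5% CO2 (SK-N-SH: RPMI 1640 + FCS; SK-N-BE(2c): DMEM, 15% FCS; UVW-NAT: MEM, 10% FCS, 1 g/L geneticin), then PBS-washed into fresh medium. Tracers were co-incubated 2 h at 37 °C (~3.7 kBq radioiodinated, 18.5 kBq 18F). Parallel desipramine wells gave non-specific uptake. NaOH lysates and supernatants were dual-label gamma-counted and reported as % input dose.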

[2] = system: SK-N-SH human neuroblastoma cells; assay: Paired-label uptake by NET-expressing tumor cells; format: cell-based; conditions: 2 h, 37 °C, absence of inhibitor, paired-label [^18F]FPOIBG / [^125I]MIBG
Procedure, shortened: as §1

[3] = Paired-label biodistribution in normal mice; format: in vivo, Balb/c mice; conditions: for heart uptake after DMI pretreatment as percent of controls: experiment [^18F]FPOBBG / [^125I]MIBG; for heart uptake after DMI pretreatment: DMI 10 mg per kg i.p. 30 min before tracer
Procedure, shortened: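 Balb/c mice received the radiotracer pair in 100 μL PBS via tail vein: 185 kBq radioiodinated reference plus 296 kBq 18F test compound. Groups of 5 were killed by isoflurane overdose at 1, 2 and 4 h. Organs and blood were blot-dried, weighed and dual-channel gamma counted, giving %ID/g. For blocking, DMI 10 mg per kg i.p. was given 30 min pre-tracer, with sacrifice 1 h later. Co-administered agents were compared by paired 2-tailed t-test.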

[4] = system: UVW human glioma cells transfected to express NET (UVW-NAT); assay: Paired-label uptake by NET-expressing tumor cells; format: cell-based; conditions: 2 h, 37 °C, absence of inhibitor, paired-label [^18F]FPOIBG / [^125I]MIBG
Procedure, shortened: as §1

[5] = cited from earlier work
[6] = molecular target: norepinephrine transporter (NET) (Bos taurus, UniProt P51143); format: cell-based, human; conditions: read-out: IC50, competitive inhibition of [^125I]MIBG uptake; UVW-NAT cells, 2 h at 37 °C, unlabeled compound 10^−9 to 10^−3 M
Procedure, shortened: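 UVW-NAT cells (NET-transfected human glioma; MEM, 10% FCS, 1 g/L geneticin) seeded at 8 × 10^4/well and held overnight at 37 °C. After cold-PBS washes, fresh medium, [125I]MIBG (3.7 kBq) and unlabeled competitor (10−9 to 10−3 M final) were added for 2 h at 37 °C. Cells were washed, lysed in 1 N NaOH and gamma-counted with supernatants and input standards. IC50 came from nonlinear regression of uptake versus concentration.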

[7] = system: three NET-expressing cell lines (SK-N-SH, UVW-NAT, SK-N-BE(2c)); format: cell-based, human; conditions: 2 and 4 h, specific uptake (Figure 3)
Procedure, shortened: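 NET-expressing human cells (SK-N-SH, SK-N-BE(2c), NET-transfected UVW glioma) were plated at 5 × 10^5 per well and cultured overnight at 37°C, 5% CO2. They were washed, given fresh medium and incubated with the radioiodine pair (about 3.7 kBq each) at 37°C for 2 and 4 h, with or without desipramine. After cold PBS washes, cells were lysed with 1 N NaOH at 37°C, 10 min twice. Dual-label gamma counting gave cell-associated fraction of total radioactivity.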

[8] = system: UVW-NAT cells; conditions: cited from earlier work
[9] = system: PC-12 rat pheochromocytoma xenografts; conditions: 8 h, single label format, PC-12 xenograft mice; cited from earlier work
[10] = system: SK-N-SH cells; conditions: cited from earlier work
[11] = i.v., 1 h, no DMI (controls), paired-label
[12] = i.v., 2 h, paired-label [^18F]FPOBBG / [^125I]MIBG
[13] = i.v., 4 h, paired-label [^18F]FPOBBG / [^125I]MIBG

Sequence of norepinephrine transporter (NET) (P51143 whole entry): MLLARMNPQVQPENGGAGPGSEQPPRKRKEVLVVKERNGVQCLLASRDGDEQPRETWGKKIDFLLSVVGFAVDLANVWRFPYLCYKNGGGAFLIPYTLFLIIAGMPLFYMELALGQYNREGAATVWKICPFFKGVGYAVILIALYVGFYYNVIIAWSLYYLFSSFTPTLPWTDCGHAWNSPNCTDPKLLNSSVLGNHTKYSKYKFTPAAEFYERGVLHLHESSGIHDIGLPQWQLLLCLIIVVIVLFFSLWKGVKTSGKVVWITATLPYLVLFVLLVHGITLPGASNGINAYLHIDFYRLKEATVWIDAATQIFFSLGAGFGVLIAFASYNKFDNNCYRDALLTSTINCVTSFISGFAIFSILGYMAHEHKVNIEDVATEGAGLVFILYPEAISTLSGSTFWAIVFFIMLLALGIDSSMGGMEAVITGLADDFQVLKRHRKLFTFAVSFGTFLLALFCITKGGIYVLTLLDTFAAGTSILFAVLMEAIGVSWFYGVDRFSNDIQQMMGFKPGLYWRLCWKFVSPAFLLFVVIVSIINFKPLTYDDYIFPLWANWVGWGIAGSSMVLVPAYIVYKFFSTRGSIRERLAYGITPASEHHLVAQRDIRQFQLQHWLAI

## NC(N)=NCc1cccc([125I])c1 [[^125I]MIBG]
[1]
  uptake (cell-associated radioactivity as percentage of input dose): 66.3 ± 3.6%
[2]
  uptake (cell-associated radioactivity as percentage of input dose): 57.3 ± 8.1%
[3]; 1 h
  heart uptake after DMI pretreatment as percent of controls: 69%
[3]; 1 h, experiment with co-injected [^18F]FPOIBG
  heart uptake after DMI pretreatment as percent of control values: 57%
[3]; [11]
  heart uptake: 18.7 ± 7.7 % ID/g
[3]; [12]
  heart uptake: 16.1 ± 1.4 % ID/g
[3]; [13]
  heart uptake: 10.2 ± 0.9 % ID/g
[4]
  uptake (cell-associated radioactivity as percentage of input dose): 82.7 ± 8.9%
[5]
  reduction of myocardial uptake by DMI pretreatment: 42 ± 4%

## N=C(N)NCc1cccc(I)c1 [MIBG, meta-iodobenzylguanidine]
[6]
  IC50: 1.5 ± 1.1 µM

## N=C(N)NCc1cccc([131I])c1 [[^131I]MIBG]
[3]; 1 h, experiment with co-injected [^125I]FPOIBG
  reduction of heart uptake by DMI: 51%

## N=C(N)NCc1ccc(OCCCF)c(Br)c1 [FPOBBG, 4-(3-Fluoropropoxy)-3-bromobenzylguanidine]
[6]
  IC50: 11 ± 2.9 µM

## N=C(N)NCc1ccc(OCCCF)c([125I])c1 [[^125I]FPOIBG, 4-(3-Fluoropropoxy)-3-[^125I]iodobenzylguanidine]
[7]
  uptake as percent of [^131I]MIBG: 31–53%
[3]
  hepatic (liver) uptake compared with co-injected radioiodinated MIBG: lower liver uptake
[3]; 1 h
  heart uptake after DMI pretreatment: 17.8 ± 1.8 % ID/g
[3]; compared with [^131I]MIBG
  thyroid uptake (indicator of deiodination): relatively low
[3]; i.v., 1–4 h, paired-label
  heart uptake as percent of that of [^131I]MIBG: 41–61%

## N=C(N)NCc1ccc(OCCC[18F])c(I)c1 [[^18F]FPOIBG, 4-(3-[^18F]Fluoropropoxy)-3-iodobenzylguanidine]
[1]
  uptake (cell-associated radioactivity as percentage of input dose): 13.3 ± 2.5%
[2]
  uptake (cell-associated radioactivity as percentage of input dose): 10.2 ± 1.5%
[3]; 1 h
  heart uptake after DMI pretreatment: 13.2 ± 3.3 % ID/g
[3]; 4 h, indicator of defluorination
  bone uptake relative to that of [^18F]FPOBBG: about 4 fold
[3]; i.v., three time points (1, 2, 4 h), paired-label
  myocardial uptake as percent of that of [^125I]MIBG: 72–74%
[4]
  uptake (cell-associated radioactivity as percentage of input dose): 39.6 ± 13.4%

## N=C(N)NCc1ccc(OCCC[18F])c(Br)c1 [[^18F]FPOBBG, 4-(3-[^18F]Fluoropropoxy)-3-bromobenzylguanidine]
[3]; 1 h
  heart uptake after DMI pretreatment as percent of controls: 73%
[3]; [11]
  heart uptake: 21.1 ± 5.6 % ID/g
[3]; [12]
  heart uptake: 20.1 ± 2.4 % ID/g
[3]; [13]
  heart uptake: 16.5 ± 2.3 % ID/g

## N=C(N)NCc1cccc([131I])c1 [MIBG, meta-iodobenzylguanidine]
[8]
  uptake in UVW-NAT cells compared to that in SK-N-BE(2c): two-fold higher

## N=C(N)NCc1ccc(OCCCF)c(I)c1 [FPOIBG, 4-(3-Fluoropropoxy)-3-iodobenzylguanidine]
[6]
  IC50: 20 ± 0.1 µM

## NC(N)=NCc1cccc([76Br])c1 [[^76Br]MBBG, ^76Br-meta-bromobenzylguanidine]
[9]
  uptake in both tumor and heart relative to [^123I]MIBG: about 4 fold
[5]
  reduction of myocardial uptake by DMI pretreatment: 64 ± 3%

## N=C(N)NCc1ccc([18F])c(I)c1 [[^18F]FIBG, 4-[^18F]fluoro-3-iodobenzylguanidine]
[10]
  uptake in SK-N-SH cells, higher than that of co-incubated n.c.a. [^125I]MIBG: about 15%
